From ChEMBL document CHEMBL5331127, “Discovery of ARD-2051 as a Potent and Orally Efficacious Proteolysis Targeting Chimera (PROTAC) Degrader of Androgen Receptor for the Treatment of Advanced Prostate Cancer” (J Med Chem, 2023)
Calls of active or inactive are those of the source.

Tests used:
[1] = Metabolic stability in dog hepatocytes assessed as half life at 1 uM measured upto 120 mins in presence of NADPH by LC-MS/MS analysis; format: ADME, cell-based, Canis lupus familiaris, Hepatocyte; conditions: 2 h
[2] = Metabolic stability in monkey plasma assessed as half life at 1 uM measured upto 120 mins by LC-MS/MS analysis; format: ADME, cell-free, Macaca mulatta; conditions: rhesus monkey, 2 h
Method in brief: (§1)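 Compound at 1 μM final in pre-warmed plasma of each species, 37 °C for up to 2 h. ACN/IS quench at 0, 5, 15, 30, 60 and 120 min; LC/MS. Procaine as reference (benfluorex for rat). t1/2 = 0.693/slope of ln(fraction remaining) versus time.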

Cytochrome P450 2D6 = Cytochrome P450 2D6 (Homo sapiens, UniProt P10635); test: Inhibition of CYP2D6 in human liver microsomes preincubated for 5 mins followed by NADPH addition and measured after 10 mins by LC/MS analysis; format: ADME, Microsome
[3] = Downregulation of KLK3 gene expression in human LNCaP cells at 0.3 nM incubated for 24 hrs by qRT-PCR analysis; format: functional
Method in brief: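 LNCaP cells (RPMI 1640) or VCaP cells (DMEM Glutamax), both with 10% FBS, treated for 24 h. KLK3 mRNA measured by qRT-PCR and calculated by the comparative CT method against GAPDH and vehicle.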

[4] = Metabolic stability in mouse plasma assessed as half life at 1 uM measured upto 120 mins by LC-MS/MS analysis; format: ADME, cell-free; conditions: 2 h; method in brief: as §1
VCaP [5] = test: Induction of androgen receptor degradation in human VCaP cells at 100 nM pretreated with thalidomide for 2 hrs followed by compound addition and 3 hrs by Western blot analysis; format: functional, cell-based; conditions: time 5.0 hrs
Method in brief: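 LNCaP or VCaP cells pretreated 2 h with DMSO, ARi-12 (10 μM), thalidomide (10 μM), MG-132 (3 μM) or MLN4924 (0.5 μM), then given degrader at 100 nM for 3 h. AR measured by Western blot with GAPDH as loading control.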

LNCaP = test: Growth inhibition in human LNCaP cells incubated for 4 days by WST-8 assay relative to control; format: functional; conditions: time 4 day
Method in brief: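 LNCaP cells grown in RPMI 1640 with 10% FBS, treated for 4 days. Viability read by WST-8 assay.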

Mus musculus = test: In vivo induction of androgen receptor degradation in human VCaP cells xenografted in CB17 SCID mouse assessed as reduction in KLK3 mRNA level at 12.5 mg/kg, po measured after 6 to 24 hrs by qRT-PCR analysis; format: functional, organism-based; conditions: time 6-24 hrs
[6] = target: T1, Androgen receptor (Homo sapiens) (UniProt P10275); test: Induction of androgen receptor degradation in human VCaP cells at 100 to 1000 nM incubated for 24 hrs by proteomic analysis; format: cell-based; conditions: dose 100-1000 nM
T1 sequence (whole entry): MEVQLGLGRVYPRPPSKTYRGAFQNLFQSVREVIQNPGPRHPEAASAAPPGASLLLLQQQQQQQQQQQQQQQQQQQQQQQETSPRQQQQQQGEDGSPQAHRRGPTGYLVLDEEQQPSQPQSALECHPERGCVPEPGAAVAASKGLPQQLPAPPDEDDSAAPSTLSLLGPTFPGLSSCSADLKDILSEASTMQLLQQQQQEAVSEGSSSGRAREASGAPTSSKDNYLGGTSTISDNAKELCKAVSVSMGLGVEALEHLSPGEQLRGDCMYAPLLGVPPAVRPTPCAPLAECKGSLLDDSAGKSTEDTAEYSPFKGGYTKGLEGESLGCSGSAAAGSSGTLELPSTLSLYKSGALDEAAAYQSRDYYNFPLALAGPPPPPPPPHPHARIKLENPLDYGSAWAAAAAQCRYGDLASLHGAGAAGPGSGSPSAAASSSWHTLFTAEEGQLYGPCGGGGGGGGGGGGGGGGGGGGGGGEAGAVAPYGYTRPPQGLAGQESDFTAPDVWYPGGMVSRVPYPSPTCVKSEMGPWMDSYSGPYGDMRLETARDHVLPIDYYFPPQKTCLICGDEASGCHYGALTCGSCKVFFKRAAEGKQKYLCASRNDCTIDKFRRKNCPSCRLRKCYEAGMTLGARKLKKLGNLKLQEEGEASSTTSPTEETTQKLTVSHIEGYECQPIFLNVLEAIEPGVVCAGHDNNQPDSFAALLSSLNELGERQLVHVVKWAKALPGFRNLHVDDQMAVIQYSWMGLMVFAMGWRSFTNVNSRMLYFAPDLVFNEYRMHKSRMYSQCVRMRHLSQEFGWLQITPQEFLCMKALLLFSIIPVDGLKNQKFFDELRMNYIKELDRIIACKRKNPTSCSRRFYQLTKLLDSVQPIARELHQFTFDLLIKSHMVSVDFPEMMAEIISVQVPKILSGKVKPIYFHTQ
Method in brief: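 VCaP cells treated for 24 h with degrader at 100 nM or 1 μM, or with ARi-12 at 10 μM. Multiplexed quantitative proteomics, normalised to DMSO, three independent replicates. Cut-off p ≤0.05 and fold change >2.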

[7] = Metabolic stability in rat plasma assessed as half life at 1 uM measured upto 120 mins by LC-MS/MS analysis; format: ADME, cell-free; conditions: 2 h; method in brief: as §1
[8] = Half life in Sprague-Dawley rat at 10 mg/kg, po measured up to 24 hrs by LC-MS/MS analysis; format: ADME, organism-based; conditions: in vivo
Method in brief: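 Male SD rats given a single oral dose of 10 mg/kg in 5% DMSO + 10% Solutol + 85% saline.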

[9] = Metabolic stability in human liver microsomes assessed as half life at 1 uM measured upto 45 mins in presence of NADPH by LC-MS/MS analysis; format: ADME, Microsome; conditions: 0.75 h
Method in brief: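 Pooled liver microsomes from each species: 1 μM compound with 0.5 mg/mL microsomes and 1.7 mM NADPH in 0.1 M K-phosphate, pH 7.4, 5 mM MgCl2, 37 °C. Sampled at 0, 5, 10, 15, 30 and 45 min with cold ACN quench. No-NADPH incubation as negative control; ketanserin as positive control. LC-MS/MS; half-life from ln(remaining) versus time.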

[10] = AUC(0 to t) in Sprague-Dawley rat at 1 mg/kg, iv measured upto 24 hrs by LC-MS/MS analysis; format: ADME, organism-based; parameters: time < 24 hrs, dose 1 mg/kg, route iv; conditions: in vivo
Method in brief: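 Male ICR mice (2 mg/kg), male SD rats (1 mg/kg) or male Beagle dogs (1 mg/kg) given a single intravenous dose in 10% PEG400 + 90% PBS adjusted to pH 8.0 with NaOH.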

[11] = Metabolic stability in human hepatocytes assessed as half life at 1 uM measured upto 120 mins in presence of NADPH by LC-MS/MS analysis; format: ADME, cell-based, Hepatocyte; conditions: 2 h
VCaP [12] = test: Antitumor activity against human VCaP cells xenografted in CB17 SCID mouse assessed as tumor growth inhibition at 3.75 mg/kg, po administered for 21 days; format: functional; conditions: 504 h, time 21 day, read-out: TGI
Method in brief: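 SCID mice bearing VCaP xenografts dosed by oral gavage once daily for 21 days at 3.75, 7.5, 12.5 or 25 mg/kg. Tumour growth inhibition calculated against vehicle-treated mice at the end of treatment; body weight monitored.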

Chain of Cytochrome P450 2D6 (P10635 whole entry): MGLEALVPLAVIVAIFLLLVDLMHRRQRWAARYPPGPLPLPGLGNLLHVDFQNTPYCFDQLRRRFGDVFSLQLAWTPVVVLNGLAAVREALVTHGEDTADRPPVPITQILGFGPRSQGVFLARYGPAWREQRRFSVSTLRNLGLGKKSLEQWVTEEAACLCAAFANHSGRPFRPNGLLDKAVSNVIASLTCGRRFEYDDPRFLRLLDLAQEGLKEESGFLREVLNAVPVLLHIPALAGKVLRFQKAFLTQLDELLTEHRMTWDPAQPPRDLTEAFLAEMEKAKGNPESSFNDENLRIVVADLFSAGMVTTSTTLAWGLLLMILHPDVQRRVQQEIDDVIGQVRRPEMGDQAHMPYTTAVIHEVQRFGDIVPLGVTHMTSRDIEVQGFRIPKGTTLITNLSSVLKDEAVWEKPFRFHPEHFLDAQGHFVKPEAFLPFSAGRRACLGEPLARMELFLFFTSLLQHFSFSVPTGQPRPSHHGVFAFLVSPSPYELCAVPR

C[C@H]1CC2(CCN(c3ccc(C(=O)N4CCN(C5CN(c6ccc7c(c6)C(=O)N(C6CCC(=O)NC6=O)C7=O)C5)CC4)cc3)CC2)CN1c1ccc(C#N)c(Cl)c1 (stereo not given in full)
t1/2 [1]: > 2 h | t1/2 [2]: > 2 h | IC50 (Cytochrome P450 2D6): > 10 µM | Activity [3]: 53% | t1/2 [4]: > 2 h | Activity (VCaP [5]): inactive | Imax (LNCaP): 100% | Activity (Mus musculus): Active | Activity [6]: 82% | t1/2 [7]: > 2 h | t1/2 [8]: 3.9 h | t1/2 [9]: > 1 h | AUCt [10]: 1560 ng·h/mL | t1/2 [11]: > 2 h | inhibition in vivo at 3.75 mg/kg (VCaP [12]): 44%
